In the array DNA melting data of Ke et al. (doi:10.1101/2024.01.08.574731) one finds folding enthalpy and Tm data, which are given here for 30 sequences.

Data set [1] can be described thus: folding enthalpy; higher = less favourable; fluorescence melt of hairpins on a sequencing array, two-state fit. Particulars: sodium 0.088 M. In short, it runs like this: (§1)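 To match UV melts, fitted temperatures were raised by 9.35 °C. These fits were bootstrapped two-state models that gave melting temperature and folding enthalpy, combined by inverse variance over four replicates. The input was normalised Cy3 fluorescence of library hairpins with annealed Cy3 and quencher oligos on a sequenced MiSeq flow cell, imaged in 50 mM Na-HEPES pH 8.0, 25 mM NaCl in 2.5 °C steps up to 60 °C.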

The nature of data set [2]: melting temperature; fluorescence melt of hairpins on a sequencing array, two-state fit, raised by 9.35 °C to match UV melts. Particulars: sodium 0.088 M. In short, it runs like this:
as §1

Consider GTACGCGAAAGCGCTAC ((((((....))).))), for which the folding enthalpy in data set [1] was -13.2 kcal/mol. Also, in data set [2], the Tm is 42.2 °C.
Consider GCAACGCCGAAAGGCTGC (((..(((....)))))), for which the folding enthalpy in data set [1] is -15.4 kcal/mol. Besides, the Tm in data set [2] is 47.8 °C.
As for GGCAAAACGAAAGTTGCC (((..(((....)))))), the folding enthalpy in data set [1] is -38.6 kcal/mol. In addition, the Tm in data set [2] was determined as 52.7 °C.
GGGCACGAAAGTGATCCC ((((((....)))..))): the folding enthalpy in data set [1] is -19.4 kcal/mol. Moreover, in data set [2], the Tm was found to be 50.3 °C.
In the case of GGTTATGAAAATAACC ((((((....)))))), in data set [1], the folding enthalpy is -31.8 kcal/mol. The Tm in data set [2] came to 50.9 °C.
The like results for GATTATGGAAACATAGTC ((.((((....)))).)) were, in that order, -16.8 kcal/mol and 31.7 °C.
With GATCTAGATTAGATC ((((((...)))))), in data set [1], the folding enthalpy is -26.3 kcal/mol. For the same sequence, in data set [2], the Tm turned out to be 36.2 °C.
Consider GCACGCGGAAACGCGTAC (.(((((....))))).), for which the folding enthalpy in data set [1] was -10.1 kcal/mol. The Tm in data set [2] was determined as 48.1 °C.
For GATCTCGGAAACGGGATC ((((.((....)).)))) the same measures were -35 kcal/mol and 51.3 °C.
As for GCGTTGCGAAAGCACAGC ((..(((....)))..)), the folding enthalpy in data set [1] is -20.9 kcal/mol. In data set [2], the Tm worked out at 51.1 °C.
On to GCTGCTGGAAACAACAGC ((((.((....)).)))), for which the folding enthalpy in data set [1] is -32.8 kcal/mol. In data set [2], the Tm amounted to 47.2 °C.
As to GGATCCACGAAAGTGTCC (((..(((....)))))), the folding enthalpy in data set [1] was -12.4 kcal/mol. The Tm in data set [2] worked out at 28.4 °C.
Turning to GAGCCGGGAAACCGACTC (((.(((....))).))), the folding enthalpy in data set [1] is -42.8 kcal/mol. Moreover, in data set [2], the Tm came to 49.5 °C.
For the sequence CTACTGAAAAGTAG (((((....))))), the folding enthalpy in data set [1] is -13.5 kcal/mol. Further, the Tm in data set [2] is 44.3 °C.
On to GAGTACGAAAGTATCTC ((((((....))).))), for which the folding enthalpy in data set [1] is -26.8 kcal/mol. In addition, the Tm in data set [2] is 41.9 °C.
As for GTATTCCGAAAGGATTAC (((.(((....))).))), the folding enthalpy in data set [1] was -28.2 kcal/mol. Moreover, the Tm in data set [2] was 43.5 °C.
Consider GATCCCTATAGGGATC ((((((....)))))), for which the folding enthalpy in data set [1] was -45.4 kcal/mol. In data set [2], the Tm was determined as 65.6 °C.
Regarding GGCTGACGAAAGTCGCC (((.(((....)))))), in data set [1], the folding enthalpy was -28.9 kcal/mol. In addition, the Tm in data set [2] was 59.6 °C.
Regarding GGACCCGGAAACGAGCCC ((.(.((....)).).)), the folding enthalpy in data set [1] is -16 kcal/mol. Also, the Tm in data set [2] came out at 30.2 °C.
With GATACCCGAAAGGGATC (((.(((....)))))), the folding enthalpy in data set [1] was -16.1 kcal/mol. Also, the Tm in data set [2] stood at 42.1 °C.
As for GCCACGGGAAACTGTGGC (((((.(....).))))), in data set [1], the folding enthalpy is -43.2 kcal/mol. The Tm in data set [2] came out at 63.2 °C.
For GAGTGGGCGAAAGCCCTC (((..(((....)))))) the same measures were -8.27 kcal/mol and 34 °C.
Regarding GATCTAACGGTAGATC ((((((....)))))), in data set [1], the folding enthalpy was -38.4 kcal/mol. The Tm in data set [2] came out at 40.5 °C.
Consider GCAAGCCGAAAGGCGTGC (((.(((....))).))), for which, in data set [1], the folding enthalpy is -18.9 kcal/mol. The Tm in data set [2] worked out at 68.7 °C.
The like results for GGCGACGGAAACGTCGTC (.(((((....))))).) were, in that order, -26.5 kcal/mol and 67.9 °C.
For GTACACGAAAGTGGATAC ((((((....)))..))) the same measures were -11.8 kcal/mol and 34.5 °C.
For the sequence GCCCTTGGAAACAGGGGC ((((.((....)).)))), the folding enthalpy in data set [1] was -41.4 kcal/mol. The Tm in data set [2] turned out to be 54.4 °C.
Take GGGTCAACGAAAGTTCCC (((..(((....)))))): in data set [1], the folding enthalpy is -18.8 kcal/mol. Further, the Tm in data set [2] was 34.7 °C.
With GATCCGAAGGCGGATC ((((((....)))))), in data set [1], the folding enthalpy is -28.4 kcal/mol. Also, the Tm in data set [2] came out at 52.3 °C.
As to GCAGTGACGAAAGTCTGC (((..(((....)))))), in data set [1], the folding enthalpy is -23.8 kcal/mol. In addition, in data set [2], the Tm stood at 48 °C.
